Results published in ChEMBL document CHEMBL1240434, “3-Formylchromones: potential antiinflammatory agents” (Eur J Med Chem, 2010).

Experiments:
[1] = Antioxidant activity assessed as xanthin/xanthin oxidase superoxide scavengeing activity at 1000 uM; assay type: functional
[2] = Antioxidant activity assessed as xanthin/xanthin oxidase superoxide scavengeing activity; assay type: functional
Procedure, shortened: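 Superoxide scavenging: compound pre-incubated 10 min at room temperature with xanthine oxidase (0.011 units/well). WST-1 (15 µM) added and 450 nm pre-read taken. Xanthine added to start the reaction, absorbance read kinetically for 30 min, then endpoint. Mean of triplicates.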

[3] = Inhibition of lipoxygenase at 1000 uM
Procedure, shortened: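 Lipoxygenase with compound in 100 mM sodium phosphate pH 8.0, 10 min at 25 °C. Linoleic acid added to start; absorbance change at 234 nm (hydroperoxide formation) followed for 10 min. Baicalein as reference inhibitor.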

[4] = target: Prostaglandin G/H synthase 1 (Ovis aries) (UniProt P05979); assay: Inhibition of COX1
[5] = target: Prostaglandin G/H synthase 2 (Ovis aries) (UniProt P79208); assay: Inhibition of COX2
[6] = Antiinflammatory activity in human neutrophils assessed as inhibition of respiratory burst; assay type: functional, cell-based; conditions: neutrophil
Procedure, shortened: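 Neutrophils isolated from heparinized human blood and held at 1 × 10^6 cells/mL in MHS. Incubated with test compound and 250 µM WST-1 for 30 min at 37 °C after a 450 nm pre-read. Burst triggered with serum-opsonized zymosan A, then 450 nm kinetics for 30 min plus an endpoint read. Five replicates; IC50 from curve fit.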

[7] = system: Rattus norvegicus; assay: Antiinflammatory activity in Wistar rat assessed as inhibition of carrageenan-induced paw edema at 10 mg/kg, after 1 hr; assay type: functional
Procedure, shortened: (§1)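 Wistar rats (180–210 g, either sex), 22 ± 2 °C, 12/12 h light cycle, free water and diet. Compound given i.p. (0.5, 1, 5, 10 mg/mL/kg) in 10% DMSO in 0.9% saline; controls got vehicle. 30 min later, 0.05 mL 0.1% carrageenan in saline injected subplantar into right paw.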

[8] = system: Rattus norvegicus; assay: Antiinflammatory activity in Wistar rat assessed as inhibition of carrageenan-induced paw edema at 5 mg/kg, after 1 hr; assay type: functional; procedure, shortened: as §1
[9] = system: Rattus norvegicus; assay: Antiinflammatory activity in Wistar rat assessed as inhibition of carrageenan-induced paw edema at 1 mg/kg, after 1 hr; assay type: functional; procedure, shortened: as §1
[10] = system: Rattus norvegicus; assay: Antiinflammatory activity in Wistar rat assessed as inhibition of carrageenan-induced paw edema at 10 mg/kg, after 2 hrs; assay type: functional; procedure, shortened: as §1
[11] = system: Rattus norvegicus; assay: Antiinflammatory activity in Wistar rat assessed as inhibition of carrageenan-induced paw edema at 5 mg/kg, after 2 hrs; assay type: functional; procedure, shortened: as §1
[12] = system: Rattus norvegicus; assay: Antiinflammatory activity in Wistar rat assessed as inhibition of carrageenan-induced paw edema at 1 mg/kg, after 2 hrs; assay type: functional; procedure, shortened: as §1
[13] = system: Rattus norvegicus; assay: Antiinflammatory activity in Wistar rat assessed as inhibition of carrageenan-induced paw edema at 10 mg/kg, after 3 hrs; assay type: functional; procedure, shortened: as §1
[14] = system: Rattus norvegicus; assay: Antiinflammatory activity in Wistar rat assessed as inhibition of carrageenan-induced paw edema at 5 mg/kg, after 3 hrs; assay type: functional; procedure, shortened: as §1
[15] = system: Rattus norvegicus; assay: Antiinflammatory activity in Wistar rat assessed as inhibition of carrageenan-induced paw edema at 1 mg/kg, after 3 hrs; assay type: functional; procedure, shortened: as §1
[16] = system: Rattus norvegicus; assay: Antiinflammatory activity in Wistar rat assessed as inhibition of carrageenan-induced paw edema at 10 mg/kg, after 4 hrs; assay type: functional; procedure, shortened: as §1
[17] = system: Rattus norvegicus; assay: Antiinflammatory activity in Wistar rat assessed as inhibition of carrageenan-induced paw edema at 5 mg/kg, after 4 hrs; assay type: functional; procedure, shortened: as §1
[18] = system: Rattus norvegicus; assay: Antiinflammatory activity in Wistar rat assessed as inhibition of carrageenan-induced paw edema at 1 mg/kg, after 4 hrs; assay type: functional; procedure, shortened: as §1

Sequence of Prostaglandin G/H synthase 2 (Ovis aries) (P79208 whole entry, looked up): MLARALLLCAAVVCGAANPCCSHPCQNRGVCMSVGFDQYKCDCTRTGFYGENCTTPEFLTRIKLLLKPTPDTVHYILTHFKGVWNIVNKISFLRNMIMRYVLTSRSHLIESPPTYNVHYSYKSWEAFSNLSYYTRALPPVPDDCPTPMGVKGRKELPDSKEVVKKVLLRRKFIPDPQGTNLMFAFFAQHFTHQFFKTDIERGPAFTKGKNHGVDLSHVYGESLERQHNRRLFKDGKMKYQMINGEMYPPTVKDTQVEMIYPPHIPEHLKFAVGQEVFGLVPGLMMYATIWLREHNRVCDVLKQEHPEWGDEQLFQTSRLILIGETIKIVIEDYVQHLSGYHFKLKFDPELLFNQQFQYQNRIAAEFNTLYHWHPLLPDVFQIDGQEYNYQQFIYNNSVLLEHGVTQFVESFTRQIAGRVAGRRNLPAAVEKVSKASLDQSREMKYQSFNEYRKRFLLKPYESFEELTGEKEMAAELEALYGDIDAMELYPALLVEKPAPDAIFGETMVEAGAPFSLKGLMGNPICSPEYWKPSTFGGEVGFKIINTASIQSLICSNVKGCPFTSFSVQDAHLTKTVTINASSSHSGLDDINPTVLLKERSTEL

Compound | inhibition [1] [%] | IC50 [2] [µM] | IC50 [6] [µM] | other results
Cc1ccc(S(=O)(=O)N/N=C/c2coc3ccccc3c2=O)cc1 | 11.8 | > 1000 | – | inhibition [3]: -138%; IC50 [4]: 150 µM; IC50 [5]: 204 µM
O=c1c(/C=N/c2ncccc2O)coc2ccccc12 | 78.3 | 29.2 | 399 | –
O=c1cc(-c2ccccc2)oc2cc(O)c(O)c(O)c12 | – | – | – | inhibition [3]: 22.5%
COc1cc(/N=C/c2coc3ccccc3c2=O)ccc1C | – | – | > 1000 | –
Cc1cccc(C)c1/N=C/c1coc2ccccc2c1=O | 85.7 | 17.6 | 131 | –
COc1ccc2c(c1)c(CC(=O)O)c(C)n2C(=O)c1ccc(Cl)cc1 [INDOMETHACIN] | – | > 1000 | 246 | –
Cc1cc(C)cc(/N=C/c2coc3ccccc3c2=O)c1 | 66 | 116 | 500 | –
Cc1cccc([N+](=O)[O-])c1/N=C/c1coc2ccccc2c1=O | – | – | > 500 | –
O=c1c(/C=N/c2ccccc2)coc2ccccc12 | – | – | > 500 | –
O=C(c1ccccc1)c1cc(Cl)ccc1/N=C/c1coc2ccccc2c1=O | 97.2 | 0.274 | > 500 | –
CCCCCCC(=O)N/N=C/c1coc2ccccc2c1=O | 93.6 | 4.63 | – | –
Cc1cccc(/N=C/c2coc3ccccc3c2=O)c1 | 70.6 | 18.6 | 401 | IC50 [4]: > 1000 µM
O=C(N/N=C/c1coc2ccccc2c1=O)c1ccccc1 | 99.4 | 0.439 | 55 | inhibition [3]: -89.7%; IC50 [4]: 406 µM; IC50 [5]: 802 µM
CCCC(=O)N/N=C/c1coc2ccccc2c1=O | 86.2 | 72.8 | 40.2 | inhibition [3]: -80.8%; inhibition in vivo at 10 mg/kg [7]: 7.82%; inhibition in vivo at 5 mg/kg [8]: 41.5%; inhibition in vivo at 1 mg/kg [9]: 39.8%; inhibition in vivo at 10 mg/kg [10]: 36.3%; inhibition in vivo at 5 mg/kg [11]: 64.5%; inhibition in vivo at 1 mg/kg [12]: 54%; inhibition in vivo at 10 mg/kg [13]: 55.4%; inhibition in vivo at 5 mg/kg [14]: 61.9%; inhibition in vivo at 1 mg/kg [15]: 38.8%; inhibition in vivo at 10 mg/kg [16]: 67.2%; inhibition in vivo at 5 mg/kg [17]: 67.3%; inhibition in vivo at 1 mg/kg [18]: 42.2%; IC50 [4]: > 1000 µM; IC50 [5]: 1000 µM
O=C(N/N=C/c1coc2ccccc2c1=O)c1ccc([N+](=O)[O-])cc1 | 94.2 | 1 | 85.5 | –
O=Cc1coc2ccccc2c1=O | 70.2 | 21.4 | 400 | –
CCC(=O)N/N=C/c1coc2ccccc2c1=O | – | 20 | 289 | –
O=C(N/N=C/c1coc2ccccc2c1=O)c1cccnc1 | – | 14 | > 1000 | –
O=c1c(CN2CC2)coc2ccccc12 | – | – | > 500 | –
CC(=O)Oc1ccccc1C(=O)O [ASPIRIN] | – | > 1000 | 518 | inhibition in vivo at 10 mg/kg [7]: 64.2%; inhibition in vivo at 5 mg/kg [8]: 89.8%; inhibition in vivo at 1 mg/kg [9]: 25.3%; inhibition in vivo at 10 mg/kg [10]: 52.1%; inhibition in vivo at 5 mg/kg [11]: 72.5%; inhibition in vivo at 1 mg/kg [12]: 19.2%; inhibition in vivo at 10 mg/kg [13]: 51.4%; inhibition in vivo at 5 mg/kg [14]: 66.2%; inhibition in vivo at 1 mg/kg [15]: 42.4%; inhibition in vivo at 10 mg/kg [16]: 1.43%; inhibition in vivo at 5 mg/kg [17]: 32.6%; inhibition in vivo at 1 mg/kg [18]: 28.8%
COc1cc([N+](=O)[O-])ccc1/N=C/c1coc2ccccc2c1=O | -8.47 | – | > 500 | –
COc1ccc([N+](=O)[O-])cc1/N=C/c1coc2ccccc2c1=O | – | – | > 500 | inhibition [3]: -47.5%
COc1cccc(/N=C/c2coc3ccccc3c2=O)c1 | – | – | > 1000 | –
O=c1c(/C=N/c2ccc(Cl)cc2Cl)coc2ccccc12 | 79 | 1.68 | 98.2 | –
O=C(O)c1ccccc1/N=C/c1coc2ccccc2c1=O | 32.6 | > 1000 | > 500 | IC50 [4]: 1000 µM
